Values after ≈ are worked out from the molar mass of the structure shown.
Legend:
Neisseria gonorrhoeae [1] = test: Antimicrobial activity against Neisseria gonorrhoeae G strain harbouring type 2 topoisomerase GyrA S91F and ParE G410V mutant incubated for 20 to 24 hrs by CLSI protocol based broth microdilution method; assay type: functional; settings: time 20-24 hrs
Neisseria gonorrhoeae [2] = test: Antimicrobial activity against wild type Neisseria gonorrhoeae ATCC 49226 incubated for 20 to 24 hrs by CLSI protocol based broth microdilution method; assay type: functional; settings: time 20-24 hrs
Neisseria gonorrhoeae [3] = test: Antimicrobial activity against wild type Neisseria gonorrhoeae F strain incubated for 20 to 24 hrs by CLSI protocol based broth microdilution method; assay type: functional; settings: time 20-24 hrs
Neisseria gonorrhoeae [4] = test: Antimicrobial activity against Neisseria gonorrhoeae K strain harbouring type 2 topoisomerase GyrA S91F, D95N and ParC S87R, S88P mutant incubated for 20 to 24 hrs by CLSI protocol based broth microdilution method; assay type: functional; settings: time 20-24 hrs
Neisseria gonorrhoeae [5] = test: Antimicrobial activity against wild type Neisseria gonorrhoeae O strain incubated for 20 to 24 hrs by CLSI protocol based broth microdilution method; assay type: functional; settings: time 20-24 hrs
Neisseria gonorrhoeae [6] = test: Antimicrobial activity against wild type Neisseria gonorrhoeae P strain incubated for 20 to 24 hrs by CLSI protocol based broth microdilution method; assay type: functional; settings: time 20-24 hrs
Neisseria gonorrhoeae [7] = test: Antimicrobial activity against wild type Neisseria gonorrhoeae V strain harbouring type 2 topoisomerase GyrA S91F, D95G and ParC S87R mutant incubated for 20 to 24 hrs by CLSI protocol based broth microdilution method; assay type: functional; settings: time 20-24 hrs
Neisseria gonorrhoeae [8] = test: Antimicrobial activity against wild type Neisseria gonorrhoeae Y strain harbouring type 2 topoisomerase GyrA S91F, D95G and ParC S87R mutant incubated for 20 to 24 hrs by CLSI protocol based broth microdilution method; assay type: functional; settings: time 20-24 hrs
[9] = target: Voltage-gated inwardly rectifying potassium channel KCNH2 (Homo sapiens, UniProt Q12809); test: Inhibition of hERG cardiac ion channel; assay type: toxicity
Procedure, shortened: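 hERG channel inhibition was run by a contract lab. […] Determinations were made in duplicate or triplicate (n = 2 or 3).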

Staphylococcus aureus [10] = test: Antibacterial activity against cystic fibrosis isolate Staphylococcus aureus by CLSI method; assay type: functional
Staphylococcus aureus [11] = test: Antibacterial activity against Staphylococcus aureus ATCC 29213 by CLSI method; assay type: functional
Staphylococcus aureus [12] = test: Antibacterial activity against methicillin-resistant Staphylococcus aureus USA300 by CLSI method; assay type: functional
Staphylococcus aureus [13] = test: Antibacterial activity against Staphylococcus aureus 3527 by CLSI method; assay type: functional
Staphylococcus aureus [14] = test: Antibacterial activity against Staphylococcus aureus harbouring GyrA D83N mutant by CLSI method; assay type: functional
DNA gyrase = DNA gyrase (Staphylococcus aureus, UniProt P0A0K8+P20831); test: Inhibition of Staphylococcus aureus DNA gyrase supercoiling activity incubated for 25 min by ethidium bromide/bromophenol blue staining based agarose gel electrophoresis analysis; assay type: protein-complex assay
Topoisomerase IV = Topoisomerase IV (Staphylococcus aureus, UniProt P0C1S7+P0C1U9); test: Inhibition of Staphylococcus aureus DNA topoisomerase 4 decatenation activity using kDNA as substrate incubated for 10 to 20 min by ethidium bromide/bromophenol blue staining based agarose gel electrophoresis analysis; assay type: protein-complex assay
Staphylococcus aureus [15] = test: Selectivity ratio of IC50 for inhibition of Staphylococcus aureus DNA topoisomerase 4 decatenation activity to IC50 for inhibition of Staphylococcus aureus DNA gyrase supercoiling activity
[16] = Metabolic stability in mouse liver microsomes assessed as half life; assay type: ADME, Microsome
[17] = Cytotoxicity activity against human K562 cells assessed as inhibition of cellular growth; assay type: toxicity, cell-based
Procedure, shortened: (§1)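 Human K562 leukemia cells were tested alongside K/VP.5, an etoposide-resistant clonal subline derived from them that has reduced levels of human topoisomerase IIα. Cell growth inhibition was expressed as an IC50.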

[18] = Cytotoxicity activity against human K/VP.5 cells assessed as inhibition of cellular growth; assay type: toxicity, cell-based; procedure, shortened: as §1
[19] = Inhibition of Neisseria gonorrhoeae DNA gyrase supercoiling activity incubated for 25 min by ethidium bromide/bromophenol blue staining based agarose gel electrophoresis analysis
Procedure, shortened: (§2)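 The N. gonorrhoeae enzymes were assayed separately: supercoiling by DNA gyrase, and decatenation of kDNA by topoisomerase IV. Concentration–response data were collected over at least three independent experiments and summarized with standard deviation, and IC50 values were derived.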

[20] = Inhibition of Neisseria gonorrhoeae DNA topoisomerase 4 decatenation activity using kDNA as substrate incubated for 10 to 20 min by ethidium bromide/bromophenol blue staining based agarose gel electrophoresis analysis; procedure, shortened: as §2
Neisseria gonorrhoeae [21] = test: Antimicrobial activity against Neisseria gonorrhoeae M strain harbouring type 2 topoisomerase GyrA S91F,D95G mutant incubated for 20 hrs by agar dilution method; assay type: functional
Neisseria gonorrhoeae [22] = test: Antimicrobial activity against Neisseria gonorrhoeae L strain harbouring type 2 topoisomerase GyrA S91F,D95N and ParC D86N,S88P mutant incubated for 20 hrs by agar dilution method; assay type: functional

SMILES	MIC (Neisseria gonorrhoeae [1]) [µg/mL]	MIC (Neisseria gonorrhoeae [2]) [µg/mL]	MIC (Neisseria gonorrhoeae [3]) [µg/mL]	MIC (Neisseria gonorrhoeae [4]) [µg/mL]	MIC (Neisseria gonorrhoeae [5]) [µg/mL]	MIC (Neisseria gonorrhoeae [6]) [µg/mL]	MIC (Neisseria gonorrhoeae [7]) [µg/mL]	MIC (Neisseria gonorrhoeae [8]) [µg/mL]	IC50 [9] [µM]	MIC (Staphylococcus aureus [10]) [µg/mL]	MIC (Staphylococcus aureus [11]) [µg/mL]	MIC (Staphylococcus aureus [12]) [µg/mL]	MIC (Staphylococcus aureus [13]) [µg/mL]	MIC (Staphylococcus aureus [14]) [µg/mL]	IC50 (DNA gyrase) [µM]	IC50 (Topoisomerase IV) [µM]	Ratio IC50 (Staphylococcus aureus [15])	half-life [16] [min]	IC50 [17] [µM]	IC50 [18] [µM]	other results
COc1ccc2ncc(F)c(C[C@H](O)[C@H]3OC[C@H](NCc4cc5c(nn4)OCCO5)CO3)c2n1	> 32	32 (≈ 67.6 µM)	8 (≈ 16.9 µM)	> 32	32 (≈ 67.6 µM)	32 (≈ 67.6 µM)	8 (≈ 16.9 µM)	16 (≈ 33.8 µM)	–	–	–	–	–	–	–	–	–	–	–	–	–
CO/N=C(\C(=O)N[C@@H]1C(=O)N2C(C(=O)O)=C(CSc3nc(=O)c(O)nn3C)CS[C@H]12)c1csc(N)n1 [CEFTRIAXONE]	≤ 0.001	0.004 (≈ 0.00721 µM)	≤ 0.001	0.008 (≈ 0.0144 µM)	0.004 (≈ 0.00721 µM)	≤ 0.001	0.002 (≈ 0.00361 µM)	1 (≈ 1.8 µM)	–	–	–	–	–	–	–	–	–	–	–	–	–
O=c1ccc2ccc(F)c3c2n1CC3C[C@H]1OC[C@H](NCc2cc3c(cn2)OCCC3)CO1 (stereo partly specified)	2 (≈ 4.43 µM)	0.25 (≈ 0.554 µM)	≤ 0.03	0.5 (≈ 1.11 µM)	0.5 (≈ 1.11 µM)	1 (≈ 2.21 µM)	≤ 0.03	≤ 0.03	53	≤ 0.25	≤ 0.25	0.5 (≈ 1.11 µM)	0.5 (≈ 1.11 µM)	2 (≈ 4.43 µM)	0.58	2.9	5	3.64	109	85	–
O=c1ccc2ccc(F)c3c2n1CC3C[C@H]1OC[C@H](NCc2cc3c(nn2)OCCS3)CO1 (stereo partly specified)	32 (≈ 68 µM)	16 (≈ 34 µM)	2 (≈ 4.25 µM)	32 (≈ 68 µM)	16 (≈ 34 µM)	16 (≈ 34 µM)	4 (≈ 8.5 µM)	2 (≈ 4.25 µM)	200	0.5 (≈ 1.06 µM)	0.5 (≈ 1.06 µM)	1 (≈ 2.13 µM)	1 (≈ 2.13 µM)	8 (≈ 17 µM)	1.7	7.4	4.4	21.9	38.7	103	–
O=C1COc2ccc(CN[C@H]3CO[C@H](CC4Cn5c(=O)ccc6ccc(F)c4c65)OC3)nc2N1 (stereo partly specified)	0.25 (≈ 0.536 µM)	0.12 (≈ 0.257 µM)	0.06 (≈ 0.129 µM)	0.12 (≈ 0.257 µM)	0.25 (≈ 0.536 µM)	0.25 (≈ 0.536 µM)	≤ 0.03	0.12 (≈ 0.257 µM)	30	0.5 (≈ 1.07 µM)	0.5 (≈ 1.07 µM)	0.25 (≈ 0.536 µM)	0.25 (≈ 0.536 µM)	4 (≈ 8.58 µM)	1.6	1.3	0.81	18.4	101	127	–
COc1ccc2ncc(F)c(C[C@H](O)[C@H]3OC[C@H](NC(=O)c4ccc5c(c4)OCCO5)CO3)c2n1	> 16	4 (≈ 8.24 µM)	0.25 (≈ 0.515 µM)	> 16	> 16	> 16	0.25 (≈ 0.515 µM)	0.5 (≈ 1.03 µM)	> 100	0.25 (≈ 0.515 µM)	0.25 (≈ 0.515 µM)	0.25 (≈ 0.515 µM)	0.25 (≈ 0.515 µM)	2 (≈ 4.12 µM)	0.23	1.7	7.6	14.2	1.6	6	–
COc1ccc2ncc(F)c(C[C@H](O)[C@H]3OC[C@H](NCc4ccc5c(n4)NC(=O)CO5)CO3)c2n1	0.25 (≈ 0.515 µM)	≤ 0.03	0.06 (≈ 0.124 µM)	≤ 0.03	≤ 0.03	≤ 0.03	≤ 0.03	≤ 0.03	–	–	–	–	–	–	–	–	–	–	–	–	–
O=C1CSc2ccc(CN[C@H]3CO[C@H](CC4Cn5c(=O)ccc6ncc(F)c4c65)OC3)nc2N1 (stereo partly specified)	–	–	–	–	–	–	–	–	55	1 (≈ 2.07 µM)	1 (≈ 2.07 µM)	1 (≈ 2.07 µM)	1 (≈ 2.07 µM)	8 (≈ 16.5 µM)	1.4	2.1	1.5	36.4	81.7	128	–
O=c1ccc2ccc(F)c3c2n1CC3C[C@H]1OC[C@H](NCc2ccc3c(c2)OCCO3)CO1 (stereo partly specified)	0.5 (≈ 1.11 µM)	0.12 (≈ 0.265 µM)	≤ 0.03	0.12 (≈ 0.265 µM)	0.25 (≈ 0.553 µM)	0.25 (≈ 0.553 µM)	≤ 0.03	≤ 0.03	35	0.25 (≈ 0.553 µM)	0.125 (≈ 0.276 µM)	0.25 (≈ 0.553 µM)	0.25 (≈ 0.553 µM)	4 (≈ 8.84 µM)	0.23	0.6	2.6	3.26	29.1	33.9	–
COc1ccc2ncc(F)c(C[C@H](O)[C@H]3OC[C@H](NCc4cc5c(nn4)OCCS5)CO3)c2n1	32 (≈ 65.4 µM)	8 (≈ 16.3 µM)	1 (≈ 2.04 µM)	16 (≈ 32.7 µM)	16 (≈ 32.7 µM)	16 (≈ 32.7 µM)	≤ 0.03	0.5 (≈ 1.02 µM)	–	–	–	–	–	–	–	–	–	–	–	–	IC50 [19]: 33 µM; IC50 [20]: 83 µM
COc1ccc2ncc(F)c(C[C@H](O)[C@H]3OC[C@H](NCc4ccc5c(c4)OCCO5)CO3)c2n1	0.5 (≈ 1.06 µM)	≤ 0.03	≤ 0.03	≤ 0.03	≤ 0.03	≤ 0.03	≤ 0.03	≤ 0.03	–	–	–	–	–	–	–	–	–	–	–	–	–
O=C(O)c1cn(C2CC2)c2cc(N3CCNCC3)c(F)cc2c1=O [CIPROFLOXACIN]	–	–	–	–	–	–	–	–	–	–	–	–	–	–	–	–	–	–	–	–	MIC (Neisseria gonorrhoeae [21]): 2 µg/mL (≈ 6.04 µM); MIC (Neisseria gonorrhoeae [22]): > 8 µg/mL
O=c1ccc2ncc(=O)n3c2n1CC3CN1CCC(NCc2cc3c(cn2)OCCC3)CC1 (racemic)	–	–	–	–	–	–	–	–	–	0.25 (≈ 0.557 µM)	0.25 (≈ 0.557 µM)	0.25 (≈ 0.557 µM)	0.25 (≈ 0.557 µM)	8 (≈ 17.8 µM)	–	–	–	–	–	–	–
O=c1ccc2ncc(F)c3c2n1CC3C[C@H]1OC[C@H](NCc2ccc3c(c2)OCCO3)CO1 (stereo partly specified)	4 (≈ 8.82 µM)	0.25 (≈ 0.551 µM)	0.12 (≈ 0.265 µM)	1 (≈ 2.21 µM)	2 (≈ 4.41 µM)	2 (≈ 4.41 µM)	≤ 0.03	≤ 0.03	100	0.25 (≈ 0.551 µM)	0.125 (≈ 0.276 µM)	0.125 (≈ 0.276 µM)	0.25 (≈ 0.551 µM)	2 (≈ 4.41 µM)	0.047	0.54	11	13.9	34.8	39.2	–
O=C1COc2ccc(CN[C@H]3CO[C@H](CC4Cn5c(=O)ccc6ncc(F)c4c65)OC3)nc2N1 (stereo partly specified)	2 (≈ 4.28 µM)	1 (≈ 2.14 µM)	0.12 (≈ 0.257 µM)	1 (≈ 2.14 µM)	1 (≈ 2.14 µM)	2 (≈ 4.28 µM)	0.5 (≈ 1.07 µM)	1 (≈ 2.14 µM)	97	2 (≈ 4.28 µM)	2 (≈ 4.28 µM)	1 (≈ 2.14 µM)	2 (≈ 4.28 µM)	8 (≈ 17.1 µM)	4.2	1.4	0.33	66.3	> 200	> 200	–
O=c1ccc2ncc(F)c3c2n1CC3C[C@H]1OC[C@H](NCc2cc3c(cn2)OCCC3)CO1 (stereo partly specified)	8 (≈ 17.7 µM)	2 (≈ 4.42 µM)	0.12 (≈ 0.265 µM)	1 (≈ 2.21 µM)	2 (≈ 4.42 µM)	2 (≈ 4.42 µM)	≤ 0.03	0.25 (≈ 0.553 µM)	125	0.5 (≈ 1.11 µM)	0.25 (≈ 0.553 µM)	1 (≈ 2.21 µM)	1 (≈ 2.21 µM)	8 (≈ 17.7 µM)	2.1	1.6	0.76	18.3	268	187	–
COc1ccc2ncc(F)c(C[C@H](O)[C@H]3OC[C@H](NC(=O)c4ccc5c(n4)NC(=O)CO5)CO3)c2n1	0.25 (≈ 0.501 µM)	≤ 0.015	≤ 0.015	0.12 (≈ 0.24 µM)	0.06 (≈ 0.12 µM)	≤ 0.015	≤ 0.015	≤ 0.015	> 100	≤ 0.06	0.125 (≈ 0.25 µM)	≤ 0.06	≤ 0.06	1 (≈ 2 µM)	0.19	1.1	5.8	5.56	0.49	3.1	–
